Compounds with a hit are over-represented: about 0.6% of the library has one in this group of screens.
Keap1-Nrf2 PPI – disrupts human Keap1 binding to Nrf2 peptide | Keap1 Kelch-Nrf2 peptide fluorescence polarization, 1536-well | inhibition, % at 9.4 µM | 340,000 tested, 0.15% active; in the data active = inhibition above about 12%;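 also: human Keap1 Kelch domain with fluorescein labeled Nrf2 9mer peptide probe; higher means more block of Keap1 binding to Nrf2 peptide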
Tn7 DDE FP – inhibitors of Tn7 peptide binding to human fibrin DD(E); P02675; FP displacement of FITC-Tn7 peptide from fibrin DD(E); 0% = median of compound wells per plate; inhibition, % at 8.3 µM; 370,000 tested, 0.13% active;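 active = inhibition above the mean of compounds falling within the control limits plus 3 SD of them, cut at about 14% in these data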
Target sequence (P02675 whole entry, looked up): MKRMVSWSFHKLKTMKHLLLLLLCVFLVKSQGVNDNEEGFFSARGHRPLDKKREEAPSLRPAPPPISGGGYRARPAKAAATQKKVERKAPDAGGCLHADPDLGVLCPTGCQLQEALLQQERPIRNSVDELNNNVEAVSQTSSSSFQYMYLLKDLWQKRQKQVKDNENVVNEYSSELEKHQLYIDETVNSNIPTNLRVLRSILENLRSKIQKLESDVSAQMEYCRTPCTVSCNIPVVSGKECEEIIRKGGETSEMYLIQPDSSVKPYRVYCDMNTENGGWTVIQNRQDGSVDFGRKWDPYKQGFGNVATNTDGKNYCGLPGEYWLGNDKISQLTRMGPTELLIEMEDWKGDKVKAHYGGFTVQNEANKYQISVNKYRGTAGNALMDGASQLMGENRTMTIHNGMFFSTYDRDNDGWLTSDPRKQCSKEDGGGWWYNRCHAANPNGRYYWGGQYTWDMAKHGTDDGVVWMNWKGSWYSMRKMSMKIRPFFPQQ
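Assay system: human fibrin DD(E) protein / Input: 2 µM fibrin DD(E) / Benchmarks: high control of 10 µM Aha-Tn7 peptide / Measured by: fluorescence polarization of the labelled Tn7 tracer / Medium: Tris buffer with calcium and detergent, pH 7.8 / Timing: 10 min compound pre-incubation, 3 h probe incubation at room temperature / Repeats: one replicate per compound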
Rtt109 HAT inh – blocks Candida albicans Rtt109/Vps75 acetyltransferase activity; Q5AAJ8; purified Rtt109/Vps75, ThioGlo CoA-SH fluorescence, 4 h; inhibition, % at 34.9 µM; 330,000 tested, 0.16% active; AID 540336;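 active = inhibition of at least 50% in every replicate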
LANA DNA inh – KSHV C-LANA DNA binding inhibition. MBP-C-LANA/FAM-LBS DNA binding, fluorescence polarization. inhibition, % at 9 µM. 340,000 tested, 0.078% active;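 active = highest replicate inhibition at or above 60% at 9 µM, even if other replicates fall short; inactive = all replicates below 60% inhibition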
Tn6 DDE FP – inhibitors of Tn6 peptide binding to human fibrin DD(E); P02675; Fibrin DD(E) TRITC-Tn6 fluorescence polarization displacement; inhibition, % at 8.3 µM; 370,000 tested, 0.21% active;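 active = inhibition above a per-campaign cutoff: mean of compounds within control limits plus 3 SD, cut at about 15% in these data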
DNA intercal 2 – intercalates DNA, flagged as C-LANA false positive; shares compounds with LANA DNA inh; Acridine orange-DNA displacement, fluorescence polarization; AC50, µM (top dose mostly 35 µM); 20 tested, under 10 active;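 active = signal drop with an AC50 no more than ten times the top valid dose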
Keap1 TSA – binders of human Keap1 Kelch domain. max delta Tm, degrees C. shares compounds with Keap1-Nrf2 PPI. 400 tested, 8% active. Keap1 Kelch thermal shift, delta Tm; hits give high values; in the data active = max delta Tm above about 0.48 degrees C
Sypro dye melt – counter-screen for Keap1 thermal shift hits: dye-only artifacts; shares compounds with Keap1-Nrf2 PPI; Sypro Orange dye-only thermal melt, no protein, delta Tm; top dose 26 µM; delta Tm, degrees C (concentration not given with the values); 140 tested, under 10 active; AID 651858;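 active = at highest dose tested, delta Tm positive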
Hits are given with their value; i = inactive; ? = inconclusive; nt = not tested or not shown.

SMILES | Keap1-Nrf2 PPI | Tn7 DDE FP | Rtt109 HAT inh | LANA DNA inh | Tn6 DDE FP | Keap1 TSA | others
O=C(Cn1nc(-c2ccccc2)ccc1=O)NCCc1ccc(F)cc1 | nt | i | nt | nt | i | nt
O=C(COC(=O)/C=C/c1cccc(Cl)c1)NC1CC1 | 24 | i | i | i | i | i | Sypro dye melt=i
CC1CCN(c2ccc(C(=O)O)cc2NS(=O)(=O)c2ccccc2)CC1 | nt | i | nt | nt | i | nt
CCOc1ccc(OCCCC(=O)N(CC)CC(=O)Nc2c(F)cccc2F)cc1 | 36 | i | i | i | i | i | Sypro dye melt=i
CNC(=O)c1ccccc1NC(=O)c1ccco1 | i | i | i | i | i | nt
COc1cccc(/C=C/C(=O)OCC(=O)NC(=O)NC2CCCC2)c1 | 36 | i | i | i | i | i | Sypro dye melt=i
COc1ccc(C2=CC(c3ccco3)n3ncnc3N2)cc1 (stereo unspecified) | 20.5 | nt | i | i | nt | i | Sypro dye melt=i
CC(=O)N1CCN(S(=O)(=O)c2ccc3c(c2)oc(=O)n3C)CC1 | nt | i | nt | nt | i | nt
O=C1CCCC(O)=C1N=Nc1ccc(C(=O)O)cc1 | i | i | i | 71.3 | i | nt | DNA intercal 2=i
C#CCNC(=O)C[C@H]1C[C@@]2(C(=O)OC)C(=C[C@H](C(C)(C)C)O[C@@H]2C)N(Cc2ccc(Cl)cc2Cl)C1=O | nt | i | nt | nt | i | nt
CCOC(=O)[C@]12CCCCC/C=C\1N(CCc1ccc(Cl)cc1)C(=O)[C@H]2CC(=O)NCc1ccc(OC)c(OC)c1 | nt | i | nt | nt | i | nt
COc1ccc(-n2c(SCC(=O)N3CCCC3)nnc2-c2ccncc2)cc1 | nt | i | nt | nt | i | nt
CC(=O)c1cccc(NC(=O)c2cc(Cl)sc2Cl)c1 | i | i | i | i | i | nt
COc1cccc(C(=O)Oc2ccc(/C=N/Nc3ccc(C(=O)O)cc3)cc2OC)c1 | i | i | i | i | i | nt
CCOC(=O)c1sc2nc(C)nc(SCC(=O)N(C)C3CCS(=O)(=O)C3)c2c1C (stereo unspecified) | i | i | 50 | i | i | nt
CCOc1cccc(CNCCO)c1OCc1ccc(Cl)cc1Cl | i | i | i | i | i | nt
COc1ccc(-c2cc(C(F)(F)F)c3c(N)c(C(=O)NCCSC)sc3n2)cc1 | 29.2 | i | i | i | i | i | DNA intercal 2=i;Sypro dye melt=i
O=S(=O)(NN1CCOCC1)c1ccc(Br)cc1 | i | i | 53 | i | i | nt
COc1ccc(C2CC3CN(C4CCCCC4)C(=O)C3N2C)cc1 (stereo unspecified) | nt | i | nt | nt | i | nt
CN(C)S(=O)(=O)c1cc(C(=O)NC2CCSc3ccccc32)ccc1Cl (stereo unspecified) | nt | nt | nt | nt | nt | nt | DNA intercal 2=i
CN(C)CCN(C)Cc1c2ccccc2c(CN(C)CCN(C)C)c2ccccc12 | 19.5 | i | i | i | i | i | Sypro dye melt=i
O=c1cc(CN2CCCc3ccccc32)nc2sccn12 | 58 | i | i | i | i | i
CCN1CCN(S(=O)(=O)c2ccc(Cl)c(C(=O)NC3CCC(C)CC3)c2)CC1 (stereo unspecified) | 28.8 | i | i | i | i | i | Sypro dye melt=i
Cc1cc[n+](-c2[nH]c(=O)sc2/C=N/N=C(\[O-])c2ccccc2)cc1C | 43 | i | i | 62 | i | i
Nc1c(/C=C2\C=CC(=O)C(O)=C2)c(=O)nc2sc(CC(=O)N3CCCCC3)nn12 | nt | nt | nt | nt | nt | nt | DNA intercal 2=i
SMILES | Keap1-Nrf2 PPI | Tn7 DDE FP | Rtt109 HAT inh | LANA DNA inh | Tn6 DDE FP | Keap1 TSA | others
Clc1ccc(-c2nnc3sc(-c4ccc(Br)o4)nn23)cc1 | i | i | i | 107.1 | i | nt | DNA intercal 2=i
O=C(Nc1ccccc1N1CCCC1)c1cc(Cl)ccc1Cl | i | i | ? | i | i | nt
CCOC(=O)c1csc(NC(=O)C2CCCN(S(=O)(=O)c3ccc([N+](=O)[O-])cc3)C2)n1 (stereo unspecified) | nt | i | nt | nt | i | nt
O=C(Nc1nccs1)C1(C(=O)C2CC2)CC(c2ccccn2)=NO1 (stereo unspecified) | nt | i | nt | nt | i | nt
CCCN(CCC)C(=O)c1ccc2c(=O)n(Cc3ccco3)c(=S)[nH]c2c1 | i | i | i | i | i | nt
O=C(CNC(=O)c1ccc(Br)o1)Nc1cccc(S(=O)(=O)N2CCOCC2)c1 | i | i | i | i | i | nt
COc1cc2c3nnc(-c4ccc(F)cc4)c-3cn(Cc3ccc(C)cc3)c2cc1OC | 13 | i | i | i | i | i
O=S1(=O)c2ccc(N3CCC[C@@H]3CO)cc2O[C@@H]2CCN1C2 | nt | i | nt | nt | i | nt
COc1ccc(NC(=O)C2CCN(S(=O)(=O)c3ccc4c(c3)NC(=O)C(C)S4)CC2)cc1 (stereo unspecified) | i | i | i | i | i | nt
C=CCOC(=O)C1=C[C@H](c2csc3ccccc23)C[C@H](OCc2ccc(CO)cc2)O1 | 17 | i | i | i | i | i | Sypro dye melt=i
COC(=O)c1cc(N2CCN(C)CC2)nc2ccccc12 | 30.6 | i | i | i | i | i
CCN(CC)CCCNc1nc2cc(OC)c(OC)cc2c2nc(-c3cccnc3)nn12 | i | i | 79 | i | i | nt
CCOc1ccc(NC(=O)COC(=O)CCN2C(=O)C3CC=CCC3C2=O)cc1OCC (stereo unspecified) | 45.3 | i | i | i | i | i
COC(=O)c1[nH]nc(-c2ccccc2)c1-c1ccccc1 | i | i | 54.1 | i | i | nt
Cc1ccc(O)c(C(=O)c2cnc3c(c2)c(C)nn3-c2ccccc2)c1 | 22.6 | i | i | i | i | i | Sypro dye melt=i
O=C(O)c1cc(N2N=C(C(F)(F)F)/C(=C/C=C/c3ccco3)C2=O)ccc1Cl | 20.8 | i | i | 112.8 | i | 0.68 | DNA intercal 2=i
CCOC(=O)C1CCN(c2nc(C)cc(C)c2C#N)CC1 | i | i | i | i | i | nt
CN(C)CCP(=O)(c1ccccc1)c1ccccc1 | i | i | i | i | i | nt
Clc1ccc(C2=CC(c3ccco3)n3ncnc3N2)cc1 (stereo unspecified) | 27.5 | 15.8 | i | i | i | i | Sypro dye melt=i
COc1ccc(CCNC(=O)Cn2nc(-c3ccccc3)ccc2=O)cc1 | nt | i | nt | nt | i | nt
Brc1ccc(-c2nc3ccccc3s2)s1 | i | i | i | i | i | nt
CCC(C)CNC(=O)c1oc(=O)c2ccccc2c1-c1ccc(C)cc1 (stereo unspecified) | nt | i | nt | nt | i | nt
COc1ccc(NS(=O)(=O)c2ccc(NC(C)=O)cc2)c(OC)c1 | i | i | i | i | i | nt
COc1cc(/C=C2\CCCc3c2nc2ccccc2c3C(=O)O)cc(Br)c1O | i | i | i | i | i | nt
Cc1ccc(C2=CC(c3cccs3)n3nnnc3N2)cc1 (stereo unspecified) | 35 | i | i | i | i | i | Sypro dye melt=i
